According to ChEMBL document CHEMBL2321760, “Design, synthesis, and biological evaluation of a series of benzo[de][1,7]naphthyridin-7(8H)-ones bearing a functionalized longer chain appendage as novel PARP1 inhibitors” (J Med Chem, 2013):
Activity calls are given as the source filed them. The rule behind the calls is not given here.

Tests used:
[1] = Cytotoxicity against Chinese hamster V79 cells expressing wild type BRCA2 assessed as growth inhibition; type: cell-based, Cricetulus griseus
Outline: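 V79 (wild-type Chinese hamster lung fibroblasts) grown in RPMI-1640 with 10% FBS, 37 °C, 5% CO2. Six concentrations per test. CC50 is the concentration reducing proliferation and growth by 50%, calculated by Logit method from at least three independent tests.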

[2] = Cytotoxicity against Chinese hamster BRCA2-deficient VC8 cells assessed as growth inhibition; type: cell-based; conditions: Cricetulus griseus, V-C8
Outline: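 V-C8 (BRCA2-deficient Chinese hamster lung fibroblasts) grown in F12 with 10% FBS, 37 °C, 5% CO2. Six concentrations per test. CC50 is the concentration reducing proliferation and growth by 50%, calculated by Logit method from at least three independent tests.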

[3] = molecular target: Poly [ADP-ribose] polymerase 1 (Homo sapiens, UniProt P09874); assay: Inhibition of human recombinant PARP1 after 1 hr by ELISA
[4] = Cytotoxicity against human BRCA1-deficient MDA-MB-436 cells assessed as growth inhibition; type: cell-based
Outline: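 Proliferation assay in BRCA1-mutant human breast cancer MDA-MB-436 cells. Six concentrations per test. CC50 calculated by Logit method from at least three independent tests.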

SK-OV-3 [5] = assay: Potentiation of temozolomide-induced cytotoxicity in human SKOV3 cells assessed as reduction in temozolomide IC50 at 1 uM after 7 days by sulforhodamine B assay; type: functional
Outline: (§1)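 SKOV3 cells in DMEM with 10% FBS were given gradient concentrations of temozolomide, alone or with compound at 0.5 or 1.0 µM, for 7 days. Cytotoxicity read by sulforhodamine B. Temozolomide IC50 reported as mean ± SD, n=3.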

SK-OV-3 [6] = assay: Potentiation of temozolomide-induced cytotoxicity in human SKOV3 cells assessed as reduction in temozolomide IC50 at 0.5 uM after 7 days by sulforhodamine B assay; type: functional; outline: as §1
[7] = Ratio of CC50 for Chinese hamster BRCA2-deficient VC8 cells to IC50 for human recombinant PARP1
[8] = molecular target: Poly [ADP-ribose] polymerase 1 (Cricetulus griseus) (UniProt Q9R152); assay: Inhibition of PARP1 in Chinese hamster BRCA2-deficient VC8 cells assessed as impairment of cell cycle progression at 0.5 uM after 24 hrs by propidium iodide staining-based FACS flow cytometric analysis
Outline: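 BRCA2-deficient V-C8 cells treated with compound at 0.5 µM, 37 °C, 24 h. Cells then harvested, fixed and stained with 10 µg/mL propidium iodide. Cell-cycle distribution read by flow cytometry, at least 10,000 events per sample.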

PARP 1, 2 and 3 = PARP 1, 2 and 3 (Homo sapiens, UniProt P09874+Q9Y6F1+Q9UGN5); assay: Inhibition of PARP1/PARP2 in human SKOV3 cells assessed as reduction in H2O2-induced PARylation incubated for 4 hrs prior to H2O2 treatment; type: cell-based; conditions: sk-ov-3
hERG (KCNH2) = hERG (KCNH2) (Homo sapiens, UniProt Q12809); assay: Inhibition of human ERG at 5 uM relative to control
[9] = (§2) Oral bioavailability in rat at 20 mg/kg; type: ADME, organism-based; conditions: in vivo
Outline: (§3)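 Rat oral PK, 20 mg/kg po. Vehicle DMSO, Tween 80, normal saline. Cmax, Tmax, AUC0-∞ and oral bioavailability F taken from plasma concentration-time curves. Values are the average of three runs.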

[10] = (§4) AUC (0 to infinity) in rat at 20 mg/kg, po; type: ADME, organism-based, Plasma; parameters: time infinity, dose 20 mg/kg, route oral; conditions: plasma; outline: as §3
[11] = Tmax in rat at 20 mg/kg, po; type: ADME, organism-based; parameters: dose 20 mg/kg, route oral; conditions: in vivo; outline: as §3
[12] = Cmax in rat at 20 mg/kg, po; type: ADME, organism-based; parameters: dose 20 mg/kg, route oral; conditions: in vivo; outline: as §3
[13] = Half life in rat at 10 mg/kg, iv; type: ADME, organism-based; parameters: dose 10 mg/kg, route intravenous; conditions: in vivo
Outline: (§5)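 Rat intravenous PK, 10 mg/kg iv. Vehicle DMSO, Tween 80, normal saline. Clearance, Vss and half-life derived from plasma concentration-time data. Values are the average of three runs.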

[14] = Volume of distribution at steady state in rat at 10 mg/kg, iv; type: ADME, organism-based; parameters: dose 10 mg/kg, route intravenous; conditions: in vivo, read-out: Vdss; outline: as §5
[15] = (§6) Clearance in rat at 10 mg/kg, iv; type: ADME, organism-based; parameters: dose 10 mg/kg, route intravenous; conditions: in vivo; outline: as §5
[16] = Ratio of AZD2281 CC50 to compound CC50 for human BRCA1-deficient MDA-MB-436 cells; type: ADME
Rattus norvegicus [17] = assay: as §2; type: ADME, organism-based; conditions: in vivo; outline: as §3
Rattus norvegicus [18] = assay: as §4; type: ADME, organism-based, Plasma; parameters: time infinity, dose 20 mg/kg, route oral; conditions: in vivo; outline: as §3
Rattus norvegicus [19] = assay: as §6; type: ADME, organism-based; parameters: dose 10 mg/kg, route intravenous; conditions: in vivo; outline: as §5
[20] = Ratio of AZD2281 CC50 to compound CC50 for Chinese hamster BRCA2-deficient VC8 cells; type: ADME, cell-based, Cricetulus griseus

Chain of Poly [ADP-ribose] polymerase 1 (P09874 whole entry): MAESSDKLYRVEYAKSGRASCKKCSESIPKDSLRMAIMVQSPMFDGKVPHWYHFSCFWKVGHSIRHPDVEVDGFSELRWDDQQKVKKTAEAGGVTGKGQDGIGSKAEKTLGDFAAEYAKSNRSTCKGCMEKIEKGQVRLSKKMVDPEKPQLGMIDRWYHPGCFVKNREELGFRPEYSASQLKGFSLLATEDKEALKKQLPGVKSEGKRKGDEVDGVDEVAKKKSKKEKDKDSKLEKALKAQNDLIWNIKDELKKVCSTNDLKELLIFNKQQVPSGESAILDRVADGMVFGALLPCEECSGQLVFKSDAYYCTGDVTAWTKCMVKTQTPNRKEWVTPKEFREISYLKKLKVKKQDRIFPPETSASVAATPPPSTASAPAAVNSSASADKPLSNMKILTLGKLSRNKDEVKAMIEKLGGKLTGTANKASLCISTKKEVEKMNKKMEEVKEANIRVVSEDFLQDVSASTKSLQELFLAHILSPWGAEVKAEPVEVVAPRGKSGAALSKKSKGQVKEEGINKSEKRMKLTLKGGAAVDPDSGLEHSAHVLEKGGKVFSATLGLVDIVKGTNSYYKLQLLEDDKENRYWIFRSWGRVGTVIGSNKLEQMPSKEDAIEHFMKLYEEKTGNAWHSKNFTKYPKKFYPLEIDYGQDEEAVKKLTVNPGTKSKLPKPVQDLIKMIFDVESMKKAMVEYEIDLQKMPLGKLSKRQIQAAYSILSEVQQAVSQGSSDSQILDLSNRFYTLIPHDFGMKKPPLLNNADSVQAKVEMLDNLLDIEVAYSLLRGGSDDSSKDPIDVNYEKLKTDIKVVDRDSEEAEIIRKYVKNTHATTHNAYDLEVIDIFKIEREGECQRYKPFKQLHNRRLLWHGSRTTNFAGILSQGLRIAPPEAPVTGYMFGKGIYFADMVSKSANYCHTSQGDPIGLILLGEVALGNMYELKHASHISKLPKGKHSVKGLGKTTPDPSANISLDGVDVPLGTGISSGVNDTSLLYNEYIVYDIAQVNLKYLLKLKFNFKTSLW
Chain of Poly [ADP-ribose] polymerase 1 (Cricetulus griseus) (Q9R152 whole entry): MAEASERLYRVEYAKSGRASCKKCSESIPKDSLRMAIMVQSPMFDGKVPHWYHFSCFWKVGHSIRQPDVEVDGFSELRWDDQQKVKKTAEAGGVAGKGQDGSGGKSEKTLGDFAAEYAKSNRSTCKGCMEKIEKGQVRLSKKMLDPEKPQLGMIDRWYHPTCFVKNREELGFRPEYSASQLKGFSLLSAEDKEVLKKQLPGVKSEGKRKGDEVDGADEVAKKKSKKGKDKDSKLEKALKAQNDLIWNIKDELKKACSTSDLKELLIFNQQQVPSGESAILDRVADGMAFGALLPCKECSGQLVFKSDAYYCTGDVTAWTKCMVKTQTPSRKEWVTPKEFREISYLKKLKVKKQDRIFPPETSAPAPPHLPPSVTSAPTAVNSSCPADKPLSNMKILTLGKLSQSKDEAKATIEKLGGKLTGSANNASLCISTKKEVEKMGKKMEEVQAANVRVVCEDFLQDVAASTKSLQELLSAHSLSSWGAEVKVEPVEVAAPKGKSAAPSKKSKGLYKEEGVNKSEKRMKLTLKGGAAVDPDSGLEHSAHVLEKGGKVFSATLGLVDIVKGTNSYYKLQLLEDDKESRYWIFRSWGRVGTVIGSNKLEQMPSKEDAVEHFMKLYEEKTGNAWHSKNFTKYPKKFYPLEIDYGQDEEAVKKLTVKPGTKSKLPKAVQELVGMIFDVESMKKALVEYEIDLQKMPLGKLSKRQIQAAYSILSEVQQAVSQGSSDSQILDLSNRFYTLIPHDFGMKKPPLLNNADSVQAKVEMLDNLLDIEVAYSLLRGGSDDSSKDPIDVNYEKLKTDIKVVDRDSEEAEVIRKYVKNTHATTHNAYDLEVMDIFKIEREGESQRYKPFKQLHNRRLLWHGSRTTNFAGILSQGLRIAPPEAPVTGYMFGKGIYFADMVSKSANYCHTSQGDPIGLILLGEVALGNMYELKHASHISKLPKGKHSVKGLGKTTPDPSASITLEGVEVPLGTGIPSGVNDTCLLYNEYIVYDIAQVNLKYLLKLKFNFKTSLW
Chain of hERG (KCNH2) (Q12809 whole entry): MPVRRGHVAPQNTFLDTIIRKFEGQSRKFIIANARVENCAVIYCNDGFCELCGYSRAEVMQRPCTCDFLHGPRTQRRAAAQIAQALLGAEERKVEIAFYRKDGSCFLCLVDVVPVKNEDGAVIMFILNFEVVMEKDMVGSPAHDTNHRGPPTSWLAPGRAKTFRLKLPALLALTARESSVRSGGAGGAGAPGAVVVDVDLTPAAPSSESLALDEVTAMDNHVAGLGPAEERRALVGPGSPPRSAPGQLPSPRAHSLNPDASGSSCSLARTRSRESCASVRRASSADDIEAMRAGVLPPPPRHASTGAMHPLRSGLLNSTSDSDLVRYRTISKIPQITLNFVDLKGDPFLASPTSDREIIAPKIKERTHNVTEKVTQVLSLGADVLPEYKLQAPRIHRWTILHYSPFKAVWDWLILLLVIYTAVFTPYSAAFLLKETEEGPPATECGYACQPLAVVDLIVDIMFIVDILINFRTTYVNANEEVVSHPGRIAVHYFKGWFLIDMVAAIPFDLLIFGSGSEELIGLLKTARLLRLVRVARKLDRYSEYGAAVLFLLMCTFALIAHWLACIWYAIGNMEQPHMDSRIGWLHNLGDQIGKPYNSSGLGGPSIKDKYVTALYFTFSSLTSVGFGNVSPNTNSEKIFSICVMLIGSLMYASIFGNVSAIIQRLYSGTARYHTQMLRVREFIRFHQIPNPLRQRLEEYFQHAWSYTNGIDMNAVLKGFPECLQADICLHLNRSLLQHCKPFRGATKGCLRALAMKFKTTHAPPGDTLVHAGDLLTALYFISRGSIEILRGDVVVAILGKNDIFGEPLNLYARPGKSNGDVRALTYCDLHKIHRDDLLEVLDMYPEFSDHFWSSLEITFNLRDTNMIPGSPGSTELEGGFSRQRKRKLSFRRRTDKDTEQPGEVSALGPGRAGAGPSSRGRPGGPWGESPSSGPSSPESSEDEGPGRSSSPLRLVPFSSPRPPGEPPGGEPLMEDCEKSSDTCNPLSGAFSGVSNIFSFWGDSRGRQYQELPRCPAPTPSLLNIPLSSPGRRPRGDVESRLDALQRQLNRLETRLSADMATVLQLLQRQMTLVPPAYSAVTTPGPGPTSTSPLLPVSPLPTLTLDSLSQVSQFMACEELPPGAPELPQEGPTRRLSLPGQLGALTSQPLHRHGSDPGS

| IC50 [3] [nM] | SMILES | CC50 [1] [nM] | CC50 [2] [nM] | also measured |
| --- | --- | --- | --- | --- |
| 86.3 | O=C(NC1CNC(=O)c2ccccc21)c1cc(Cc2n[nH]c(=O)c3ccccc23)ccc1F (stereo not drawn) | > 10000 | > 10000 | – |
| 0.56 | O=C(c1cc(Cc2n[nH]c(=O)c3ccccc23)ccc1F)N1CCc2cccc3c2C1CC3F (stereo not drawn) | > 10000 | > 10000 | CC50 [4]: 4300 nM |
| 1.39 | O=C(c1cc(Cc2n[nH]c(=O)c3ccccc23)ccc1F)N1Cc2cccc3c2C(C1)NCC3 (stereo not drawn) | > 10000 | 630 | CC50 [4]: 556 nM |
| > 10000 | O=C(CN1CCc2cccc3c2C1CNC3=O)N[C@H](Cc1ccccc1)C(=O)N1CC=C(c2ccc(F)cc2)CC1 (stereo partly drawn) | – | – | – |
| – | O=C(c1cc(Cc2n[nH]c(=O)c3ccccc23)ccc1F)N1CCN(C(=O)C2CC2)CC1 [OLAPARIB] | > 10000 | 201 | fold change (FC) (SK-OV-3 [5]): 10.4; fold change (FC) (SK-OV-3 [6]): 9.6; CC50 [4]: 43.2 nM |
| 33 | O=C(NCC(=O)N1CCc2cccc3c2C1CNC3=O)c1cc(Cc2n[nH]c(=O)c3ccccc23)ccc1F (stereo not drawn) | > 10000 | > 1000 | – |
| 83.9 | O=C(NC1CC(=O)c2ccccc21)c1cc(Cc2n[nH]c(=O)c3ccccc23)ccc1F (stereo not drawn) | > 10000 | > 10000 | – |
| 8520 | O=C(CCN1CCc2cccc3c2C1CNC3=O)NCC(=O)N1CCN(c2ncccn2)CC1 (stereo not drawn) | – | – | – |
| 146 | O=C(NC1CNC(=O)c2ccccc21)c1cccc(Cc2n[nH]c(=O)c3ccccc23)c1 (stereo not drawn) | > 10000 | > 10000 | – |
| 300 | COc1ccc(N2CCN(C(=O)CNC(=O)CN3CCc4cccc5c4C3CNC5=O)CC2)cc1 (stereo not drawn) | – | – | – |
| 387 | O=C1CC2c3c(cccc3N1)CCN2C(=O)c1cc(Cc2n[nH]c(=O)c3ccccc23)ccc1F (stereo not drawn) | > 10000 | > 10000 | – |
| 0.31 | O=C1NCC2c3c(cccc31)CCN2C(=O)c1cc(Cc2n[nH]c(=O)c3ccccc23)ccc1F (stereo not drawn) | > 10000 | 96 | fold change (FC) (SK-OV-3 [5]): 10.6; Ratio CC50/IC50 [7]: 300; fold change (FC) (SK-OV-3 [6]): 9.3; inhibition [8]: Active; IC50 (PARP 1, 2 and 3): 66.1 nM; inhibition at 5 µM (hERG (KCNH2)): 17%; bioavailability [9]: 21%; AUC(0-inf) [10]: 1820 ng·h/mL; Tmax [11]: 25.2 min; Cmax [12]: 722 ng/mL; half-life [13]: 104 min; Vd [14]: 4.27 L/kg; clearance [15]: 38 mL/min/kg; Ratio [16]: 2; CC50 [4]: 23.3 nM |
| 8960 | O=C(CCN1CCc2cccc3c2C1CNC3=O)NCC(=O)N1CCN(c2ccccc2F)CC1 (stereo not drawn) | – | – | – |
| 1100 | O=C(CCN1CCc2cccc3c2C1CNC3=O)NCC(=O)N1CC=C(c2ccc(F)cc2)CC1 (stereo not drawn) | – | – | – |
| 4.81 | O=C(N[C@@H]1C[C@H](O)c2ccccc21)c1cc(Cc2n[nH]c(=O)c3ccccc23)ccc1F (relative stereo) | 1490 | 418 | CC50 [4]: 4520 nM |
| 210 | C[C@@H](NC(=O)CN1CCc2cccc3c2C1CNC3=O)C(=O)N1CC=C(c2ccc(F)cc2)CC1 (stereo partly drawn) | – | – | – |
| 0.57 | O=C(N[C@@H]1C[C@@H](O)c2ccccc21)c1cc(Cc2n[nH]c(=O)c3ccccc23)ccc1F (relative stereo) | 4260 | 2270 | CC50 [4]: 775 nM |
| 86.2 | O=C(c1cc(Cc2n[nH]c(=O)c3ccccc23)ccc1F)N1CCc2cccc3c2C1CC3O (stereo not drawn) | > 10000 | > 10000 | – |

| IC50 [3] [nM] | SMILES | CC50 [1] [nM] | CC50 [2] [nM] | also measured |
| --- | --- | --- | --- | --- |
| 3.46 | O=C1CC2c3c(cccc31)CCN2C(=O)c1cc(Cc2n[nH]c(=O)c3ccccc23)ccc1F (stereo not drawn) | > 10000 | 4.53 | fold change (FC) (SK-OV-3 [5]): 22.2; fold change (FC) (SK-OV-3 [6]): 19.5; inhibition [8]: Active; IC50 (PARP 1, 2 and 3): 0.49 nM; inhibition at 5 µM (hERG (KCNH2)): 34%; F (Rattus norvegicus [17]): 10%; AUC (Rattus norvegicus [18]): 980 ng·h/mL; Tmax [11]: 26.4 min; Cmax [12]: 116 ng/mL; half-life [13]: 66.6 min; Vd [14]: 4.56 L/kg; CL (Rattus norvegicus [19]): 128 mL/min/kg; Ratio [16]: 160; CC50 [4]: < 0.26 nM; Ratio [20]: 40 |
| 1.8 | O=C1NCC2c3c(cccc31)CCN2C(=O)c1cc(Cc2n[nH]c(=O)c3c2CCCC3)ccc1F (stereo not drawn) | > 10000 | 114 | Ratio [20]: 2 |
| 45 | O=C1NCC2c3c(cccc31)CCN2C(=O)C1CCCN1C(=O)c1cc(Cc2n[nH]c(=O)c3ccccc23)ccc1F (stereo not drawn) | > 10000 | > 1000 | – |
| 76.6 | NC1CC2c3c(cccc31)CCN2C(=O)c1cc(Cc2n[nH]c(=O)c3ccccc23)ccc1F (stereo not drawn) | > 10000 | > 10000 | – |
| 8800 | O=C1NCC2c3c(cccc31)CCN2CC(=O)N1C[C@H]2CNC[C@H]2C1 (stereo partly drawn) | – | – | – |
| 1.9 | O=C1NCC2c3c(cccc31)CCN2C(=O)C1CCN(C(=O)c2cc(Cc3n[nH]c(=O)c4ccccc34)ccc2F)CC1 (stereo not drawn) | > 10000 | > 1000 | CC50 [4]: 344 nM |
| 490 | O=C(CN1CCc2cccc3c2C1CNC3=O)N[C@@H](Cc1ccccc1)C(=O)N1CC=C(c2ccc(F)cc2)CC1 (stereo partly drawn) | – | – | – |
| > 10000 | O=C1NCC2c3c(cccc31)CCN2CC(=O)N1CCn2c(nnc2C(F)(F)F)C1 (stereo not drawn) | – | – | – |
| 9380 | O=C1NCC2c3c(cccc31)CCN2CC(=O)N1CCC2CNCC21 (stereo not drawn) | – | – | – |
| 156 | O=C(c1cc(Cc2n[nH]c(=O)c3ccccc23)ccc1F)N1CCc2cccc3c2C1CNC3 (stereo not drawn) | > 10000 | > 10000 | – |
| 19 | C[C@H](NC(=O)CN1CCc2cccc3c2C1CNC3=O)C(=O)N1CC=C(c2ccc(F)cc2)CC1 (stereo partly drawn) | – | – | – |
| 8890 | COc1ccc(N2CCN(C(=O)CNC(=O)CCCN3CCc4cccc5c4C3CNC5=O)CC2)cc1 (stereo not drawn) | – | – | – |
| 8720 | COc1ccc(N2CCN(C(=O)CNC(=O)CCN3CCc4cccc5c4C3CNC5=O)CC2)cc1 (stereo not drawn) | – | – | – |
| 36 | Cc1c(Cc2ccc(F)c(C(=O)N3CCc4cccc5c4C3CNC5=O)c2)n[nH]c(=O)c1C (stereo not drawn) | > 10000 | > 1000 | – |
| 9350 | O=C1NCC2c3c(cccc31)CCN2CC(=O)N1CC2CCCNC2C1 (stereo not drawn) | – | – | – |
| 11.2 | CN(C(=O)c1cc(Cc2n[nH]c(=O)c3ccccc23)ccc1F)C1CC(=O)c2ccccc21 (stereo not drawn) | > 10000 | 4680 | – |
| 210 | Cc1cc(Cc2ccc(F)c(C(=O)N3CCc4cccc5c4C3CNC5=O)c2)n[nH]c1=O (stereo not drawn) | – | – | – |
